Calls of active or inactive are those of the source. No cut-off for these calls is given here.
What was measured:
K562 = experiment: Cytotoxicity against human K562 cells after 72 hrs by MTT assay; details: K562, 72 h
Mus musculus [1] = experiment: Toxicity in NOD-SCID mouse bearing human MV4-11 cells assessed as change in body weight at 20 to 100 mg/kg, ip administered qd for 21 days; type: organism-based; parameters: dose 20-100 mg/kg, route intraperitoneal; details: in vivo, 504 h
In short: (§1)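 Female NOD-SCID mice (6−7 weeks old) received s.c. hind-flank injections of MV4-11 cells (100 μL of a 1 × 10⁸/mL suspension in serum-free medium). At 300−500 mm³, the mice were randomized into 4 groups of 6. They were dosed ip once daily for 21 days with 20, 40 or 100 mg/kg/d or vehicle (25% PEG400 plus 5% DMSO, 5 mL/kg). Body weight and signs of toxicity were followed throughout.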

[2] = biological target: Mast/stem cell growth factor receptor Kit (Homo sapiens, UniProt P10721); experiment: Inhibition of human c-kit
MV4-11 [3] = experiment: Antitumor activity against human MV4-11 cells xenografted in NOD-SCID mouse assessed as tumor growth regression at 100 mg/kg, ip once daily for 21 days measured every 3 days; type: functional, organism-based; parameters: dose 100 mg/kg
In short: (§2)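 Female NOD-SCID mice, 6−7 weeks old, received 100 μL of MV4-11 cells (1 × 10⁸/mL in serum-free medium) s.c. in the hind flank. At 300−500 mm³ tumours, mice were randomized (6 per group). Drug was dissolved in 25% (v/v) PEG400 plus 5% DMSO and given ip once daily at 5 mL/kg. Calipers every 3 days; volume = a × b²/2.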

HeLa = experiment: Cytotoxicity against human HeLa cells after 72 hrs by MTT assay
[4] = biological target: Vascular endothelial growth factor receptor 2 (Homo sapiens, UniProt P35968); experiment: Inhibition of human KDR
Mus musculus [5] = experiment: Toxicity in NOD-SCID mouse bearing human MV4-11 cells assessed as signs of toxicity at 20 to 100 mg/kg, ip administered qd for 21 days; type: organism-based; parameters: dose 20-100 mg/kg, route intraperitoneal; details: in vivo, 504 h; in short: as §1
MV4-11 [6] = experiment: Antitumor activity against human MV4-11 cells xenografted in NOD-SCID mouse assessed as tumor mitotic index at 20 mg/kg, ip administered qd for 21 days measured after 2 to 3 days of last dose by Ki67 staining-based immunohistochemical analysis; type: functional, organism-based; parameters: dose 20 mg/kg
In short: (§3)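 NOD-SCID mice bearing MV4-11 tumours received 20 mg/kg/d ip and were sacrificed at set times after dosing. Tumours were formalin-fixed and paraffin-embedded, and 4−8 μm sections were cut. Proliferation by Ki67 immunostaining, apoptosis by TUNEL staining, tissue by hematoxylin staining; light-microscope imaging.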

[7] = biological target: Tyrosine-protein kinase SYK (Homo sapiens, UniProt P43405); experiment: Inhibition of human Syk
[8] = biological target: Platelet-derived growth factor receptor beta (Homo sapiens, UniProt P09619); experiment: Inhibition of human PDGFRbeta
PC-3 = experiment: Cytotoxicity against human PC3 cells after 72 hrs by MTT assay; details: PC-3, 72 h
LoVo = experiment: Cytotoxicity against human LoVo cells after 72 hrs by MTT assay
MV4-11 [9] = experiment: Antitumor activity against human MV4-11 cells xenografted in NOD-SCID mouse assessed as tumor growth inhibition at 20 mg/kg, ip once daily for 21 days measured every 3 days; type: functional; details: MV4-11, ip, route intraperitoneal, read-out: GI; in short: as §2
SK-OV-3 = experiment: Cytotoxicity against human SKOV3 cells after 72 hrs by MTT assay; details: SK-OV-3, 72 h
NCI-H292 = experiment: Cytotoxicity against human NCI-H292 cells after 72 hrs by MTT assay; details: NCI-H292, 72 h
[10] = biological target: Serine/threonine-protein kinase PLK1 (Homo sapiens, UniProt P53350); experiment: Inhibition of human PLK1
MV4-11 [11] = experiment: Antitumor activity against human MV4-11 cells xenografted in NOD-SCID mouse assessed as tumor growth inhibition at 40 mg/kg, ip once daily for 21 days measured every 3 days; type: functional; details: MV4-11, ip, route intraperitoneal, read-out: GI; in short: as §2
SH-SY5Y = experiment: Cytotoxicity against human SH-SY5Y cells after 72 hrs by MTT assay
DU-145 = experiment: Cytotoxicity against human DU145 cells after 72 hrs by MTT assay; details: DU-145, 72 h
[12] = biological target: Insulin-like growth factor 1 receptor (Homo sapiens, UniProt P08069); experiment: Inhibition of human IGF-1R
[13] = Cytotoxicity against human SK cells after 72 hrs by MTT assay
MV4-11 [14] = experiment: Downregulation of Erk1/2 protein expression in human MV4-11 cells at 10 to 300 nM after 5 hrs by Western blot analysis; type: functional, cell-based
Aurora kinase A = Aurora kinase A (Homo sapiens, UniProt O14965); experiment: Inhibition of human Aurora A
Ramos = experiment: Cytotoxicity against human Ramos cells after 72 hrs by MTT assay
PC-9 = experiment: Cytotoxicity against human PC9 cells after 72 hrs by MTT assay; details: PC-9, 72 h
HCT-116 = experiment: Cytotoxicity against FLT3-independent human HCT116 cells after 72 hrs by MTT assay; type: functional, cell-based; details: HCT-116, 72 h
In short: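 Adherent lines at 2−5 × 10³ cells/well were allowed to settle 24 h, then the medium was replaced with serial inhibitor dilutions for 72 h. MTT was added for 2−4 h, followed by dissolution in 100% DMSO. OD read at 570 nm. Viability relative to 0.1% DMSO controls; triplicate. Grown in RPMI 1640 or DMEM with 10% FBS, 5% CO₂, 37 °C.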

U-937 = experiment: Cytotoxicity against human U937 cells after 72 hrs by MTT assay; details: U-937, 72 h
[15] = biological target: Vascular endothelial growth factor receptor 1 (Homo sapiens, UniProt P17948); experiment: Inhibition of human FLT1
[16] = biological target: Tyrosine-protein kinase Lck (Homo sapiens, UniProt P06239); experiment: Inhibition of human Lck
Jurkat = experiment: Cytotoxicity against human Jurkat cells after 72 hrs by MTT assay
[17] = biological target: Macrophage colony-stimulating factor 1 receptor (Homo sapiens, UniProt P07333); experiment: Inhibition of human FMS
MV4-11 [18] = experiment: Downregulation of STAT5 protein expression in human MV4-11 cells at 10 to 300 nM after 5 hrs by Western blot analysis; type: functional, cell-based
MV4-11 [19] = experiment: Antitumor activity against human MV4-11 cells xenografted in NOD-SCID mouse assessed as tumor regression at 20 mg/kg, ip administered qd for 21 days measured after 2 to 3 days of last dose by hematoxylin staining; type: functional, organism-based; parameters: dose 20 mg/kg; in short: as §3
MV4-11 [20] = experiment: Cytotoxicity against FLT3-dependent human MV4-11 cells after 72 hrs by MTT assay; type: functional, cell-based; details: MV4-11, 72 h
In short: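 Leukemia cells at 1−4 × 10⁴ per well were exposed to increasing inhibitor concentrations for 72 h at 37 °C. MTT was then added for 2−4 h, and cells were lysed with 20% acidified SDS. OD read at 570 nm. Viability relative to 0.1% DMSO controls; triplicate. MV4-11 grown in IMDM, others in RPMI 1640 or DMEM with 10% FBS.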

MCF7 = experiment: Cytotoxicity against human MCF7 cells after 72 hrs by MTT assay; details: MCF7, 72 h
SW480 = experiment: Cytotoxicity against human SW480 cells after 72 hrs by MTT assay; details: SW480, 72 h

Vascular endothelial growth factor receptor 2, sequence (P35968 whole entry): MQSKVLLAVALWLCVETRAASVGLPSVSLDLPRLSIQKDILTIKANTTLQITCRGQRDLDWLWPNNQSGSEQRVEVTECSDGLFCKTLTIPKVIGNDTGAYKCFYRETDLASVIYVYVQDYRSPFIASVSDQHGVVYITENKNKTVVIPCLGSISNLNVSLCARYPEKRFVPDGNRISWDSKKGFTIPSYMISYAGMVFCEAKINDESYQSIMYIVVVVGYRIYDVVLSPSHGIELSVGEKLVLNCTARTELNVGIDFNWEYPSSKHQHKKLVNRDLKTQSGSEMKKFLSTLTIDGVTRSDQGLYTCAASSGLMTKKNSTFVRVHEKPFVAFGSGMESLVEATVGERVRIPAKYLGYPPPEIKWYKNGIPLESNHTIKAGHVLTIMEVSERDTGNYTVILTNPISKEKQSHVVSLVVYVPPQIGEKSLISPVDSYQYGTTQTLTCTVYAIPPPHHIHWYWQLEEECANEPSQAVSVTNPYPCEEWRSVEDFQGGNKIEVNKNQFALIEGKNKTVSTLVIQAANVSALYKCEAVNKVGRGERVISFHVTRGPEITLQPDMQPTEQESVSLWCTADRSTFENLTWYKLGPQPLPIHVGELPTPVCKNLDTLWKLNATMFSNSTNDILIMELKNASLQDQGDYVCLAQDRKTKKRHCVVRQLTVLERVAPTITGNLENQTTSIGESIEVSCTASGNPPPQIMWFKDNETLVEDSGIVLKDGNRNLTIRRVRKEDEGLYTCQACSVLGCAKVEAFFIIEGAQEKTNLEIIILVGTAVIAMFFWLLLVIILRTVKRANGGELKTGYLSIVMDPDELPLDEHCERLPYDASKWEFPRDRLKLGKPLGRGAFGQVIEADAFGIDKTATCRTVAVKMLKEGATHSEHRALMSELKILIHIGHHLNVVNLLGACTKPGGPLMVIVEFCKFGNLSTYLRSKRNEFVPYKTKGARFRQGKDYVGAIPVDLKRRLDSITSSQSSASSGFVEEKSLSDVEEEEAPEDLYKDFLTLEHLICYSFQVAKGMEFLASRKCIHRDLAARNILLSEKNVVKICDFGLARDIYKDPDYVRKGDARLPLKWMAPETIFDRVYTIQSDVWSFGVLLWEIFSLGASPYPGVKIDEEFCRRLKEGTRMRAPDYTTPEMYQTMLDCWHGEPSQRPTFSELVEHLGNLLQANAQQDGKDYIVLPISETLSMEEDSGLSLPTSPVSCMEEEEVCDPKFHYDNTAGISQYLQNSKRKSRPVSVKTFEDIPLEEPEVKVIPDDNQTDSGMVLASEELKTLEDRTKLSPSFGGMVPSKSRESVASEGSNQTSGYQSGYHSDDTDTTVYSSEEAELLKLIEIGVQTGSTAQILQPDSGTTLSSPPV
Platelet-derived growth factor receptor beta, sequence (P09619 whole entry): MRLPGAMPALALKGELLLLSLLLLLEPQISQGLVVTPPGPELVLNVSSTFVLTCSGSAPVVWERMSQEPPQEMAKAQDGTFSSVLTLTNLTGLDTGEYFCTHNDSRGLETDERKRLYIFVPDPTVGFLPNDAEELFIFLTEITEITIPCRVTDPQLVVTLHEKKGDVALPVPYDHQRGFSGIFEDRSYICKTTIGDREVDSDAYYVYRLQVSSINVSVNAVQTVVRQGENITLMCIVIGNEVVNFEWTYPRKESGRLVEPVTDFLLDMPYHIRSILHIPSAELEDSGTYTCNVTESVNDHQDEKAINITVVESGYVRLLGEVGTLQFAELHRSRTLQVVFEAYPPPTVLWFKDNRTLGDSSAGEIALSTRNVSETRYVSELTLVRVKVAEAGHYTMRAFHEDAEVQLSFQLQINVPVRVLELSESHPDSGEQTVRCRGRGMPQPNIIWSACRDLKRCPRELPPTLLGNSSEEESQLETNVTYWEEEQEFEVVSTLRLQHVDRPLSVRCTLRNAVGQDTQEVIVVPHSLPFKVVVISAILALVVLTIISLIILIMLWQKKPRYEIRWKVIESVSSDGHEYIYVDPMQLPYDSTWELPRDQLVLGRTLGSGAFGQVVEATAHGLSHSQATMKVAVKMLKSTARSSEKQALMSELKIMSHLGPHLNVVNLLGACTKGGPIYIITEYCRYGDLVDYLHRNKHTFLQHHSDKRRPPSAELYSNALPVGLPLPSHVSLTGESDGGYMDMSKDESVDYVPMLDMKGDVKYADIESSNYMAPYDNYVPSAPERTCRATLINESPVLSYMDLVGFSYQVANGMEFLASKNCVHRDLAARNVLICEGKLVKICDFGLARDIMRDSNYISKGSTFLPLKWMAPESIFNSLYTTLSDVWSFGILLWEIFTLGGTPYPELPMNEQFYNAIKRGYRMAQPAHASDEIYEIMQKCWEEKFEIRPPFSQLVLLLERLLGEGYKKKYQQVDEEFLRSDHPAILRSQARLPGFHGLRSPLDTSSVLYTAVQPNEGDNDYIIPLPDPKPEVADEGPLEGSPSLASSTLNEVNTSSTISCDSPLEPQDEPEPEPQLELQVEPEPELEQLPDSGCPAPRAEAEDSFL
Serine/threonine-protein kinase PLK1, sequence (P53350 whole entry): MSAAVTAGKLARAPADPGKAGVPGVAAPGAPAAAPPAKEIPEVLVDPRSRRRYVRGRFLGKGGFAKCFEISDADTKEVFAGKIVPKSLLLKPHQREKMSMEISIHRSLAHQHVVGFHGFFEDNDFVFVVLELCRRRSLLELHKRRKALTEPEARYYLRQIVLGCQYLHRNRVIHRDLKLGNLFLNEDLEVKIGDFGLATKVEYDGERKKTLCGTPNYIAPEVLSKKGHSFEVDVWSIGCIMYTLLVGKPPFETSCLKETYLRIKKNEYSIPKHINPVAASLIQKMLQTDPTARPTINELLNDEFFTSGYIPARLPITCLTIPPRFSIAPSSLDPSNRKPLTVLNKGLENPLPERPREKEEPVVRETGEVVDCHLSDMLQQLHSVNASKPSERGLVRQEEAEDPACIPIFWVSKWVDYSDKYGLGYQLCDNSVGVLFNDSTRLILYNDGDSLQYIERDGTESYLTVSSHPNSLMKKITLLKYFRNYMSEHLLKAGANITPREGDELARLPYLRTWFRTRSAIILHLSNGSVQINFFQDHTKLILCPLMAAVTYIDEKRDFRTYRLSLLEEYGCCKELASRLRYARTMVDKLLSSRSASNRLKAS
Aurora kinase A, sequence (O14965 whole entry): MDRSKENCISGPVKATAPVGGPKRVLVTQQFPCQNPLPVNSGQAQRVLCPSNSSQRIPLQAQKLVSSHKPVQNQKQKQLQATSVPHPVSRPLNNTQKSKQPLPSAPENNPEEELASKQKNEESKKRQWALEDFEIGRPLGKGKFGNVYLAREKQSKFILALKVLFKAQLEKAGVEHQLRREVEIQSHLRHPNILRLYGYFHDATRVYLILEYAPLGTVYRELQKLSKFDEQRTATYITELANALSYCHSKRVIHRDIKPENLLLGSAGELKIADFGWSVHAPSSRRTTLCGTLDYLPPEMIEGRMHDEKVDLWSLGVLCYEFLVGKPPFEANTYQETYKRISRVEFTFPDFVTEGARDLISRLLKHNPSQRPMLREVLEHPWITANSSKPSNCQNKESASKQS
Macrophage colony-stimulating factor 1 receptor, sequence (P07333 whole entry): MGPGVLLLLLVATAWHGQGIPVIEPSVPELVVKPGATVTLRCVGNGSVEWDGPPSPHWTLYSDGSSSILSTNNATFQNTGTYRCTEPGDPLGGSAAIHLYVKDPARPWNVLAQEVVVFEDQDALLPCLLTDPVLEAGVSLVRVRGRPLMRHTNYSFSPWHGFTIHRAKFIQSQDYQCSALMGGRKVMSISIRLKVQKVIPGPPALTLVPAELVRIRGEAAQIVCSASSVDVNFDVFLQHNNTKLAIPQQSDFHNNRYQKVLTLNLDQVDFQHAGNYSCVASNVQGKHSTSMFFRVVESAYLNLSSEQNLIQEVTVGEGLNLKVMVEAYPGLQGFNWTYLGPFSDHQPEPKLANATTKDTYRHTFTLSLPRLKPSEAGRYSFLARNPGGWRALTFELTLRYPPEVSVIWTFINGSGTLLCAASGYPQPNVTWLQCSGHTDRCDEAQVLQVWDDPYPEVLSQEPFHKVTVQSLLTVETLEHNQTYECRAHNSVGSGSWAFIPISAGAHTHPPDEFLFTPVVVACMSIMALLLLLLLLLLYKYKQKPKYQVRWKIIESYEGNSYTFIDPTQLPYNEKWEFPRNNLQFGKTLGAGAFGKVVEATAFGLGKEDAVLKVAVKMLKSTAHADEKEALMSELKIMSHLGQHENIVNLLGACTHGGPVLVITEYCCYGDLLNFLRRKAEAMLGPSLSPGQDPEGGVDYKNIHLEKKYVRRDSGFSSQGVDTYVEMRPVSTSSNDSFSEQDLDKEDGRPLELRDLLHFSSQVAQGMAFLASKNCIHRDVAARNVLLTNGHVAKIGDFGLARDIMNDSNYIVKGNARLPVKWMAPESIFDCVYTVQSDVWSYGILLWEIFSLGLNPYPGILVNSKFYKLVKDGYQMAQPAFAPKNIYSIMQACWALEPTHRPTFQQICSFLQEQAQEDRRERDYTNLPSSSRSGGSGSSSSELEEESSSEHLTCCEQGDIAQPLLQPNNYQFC
Tyrosine-protein kinase Lck, sequence (P06239 whole entry): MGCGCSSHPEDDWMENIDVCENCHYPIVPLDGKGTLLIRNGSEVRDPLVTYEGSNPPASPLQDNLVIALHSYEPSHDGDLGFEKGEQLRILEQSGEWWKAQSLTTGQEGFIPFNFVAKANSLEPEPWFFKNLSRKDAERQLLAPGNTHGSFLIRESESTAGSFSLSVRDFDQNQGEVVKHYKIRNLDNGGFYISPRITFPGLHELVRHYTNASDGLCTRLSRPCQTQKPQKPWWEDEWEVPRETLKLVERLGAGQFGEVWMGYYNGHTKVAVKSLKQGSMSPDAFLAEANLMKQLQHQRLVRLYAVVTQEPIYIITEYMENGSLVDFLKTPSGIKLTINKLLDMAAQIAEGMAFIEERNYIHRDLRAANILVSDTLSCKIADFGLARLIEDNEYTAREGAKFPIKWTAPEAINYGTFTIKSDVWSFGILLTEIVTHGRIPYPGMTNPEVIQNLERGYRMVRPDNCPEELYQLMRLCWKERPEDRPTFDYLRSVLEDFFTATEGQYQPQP

## Cc1ccc(NC(=O)Nc2nnc(Sc3ncnc4cc(OCCCN5CCOCC5)ccc34)s2)cc1
K562
  IC50: 12.7 µM
Mus musculus [1]
  Activity: Non-toxic
[2]
  IC50: 6.8 µM
MV4-11 [3]
  Activity: Active
HeLa
  IC50: > 20 µM
[4]
  IC50: > 10 µM
Mus musculus [5]
  Activity: Non-toxic
MV4-11 [6]
  Activity: Active
[7]
  IC50: > 10 µM
[8]
  IC50: > 10 µM
PC-3
  IC50: 15.7 µM
LoVo
  IC50: > 20 µM
MV4-11 [9]
  inhibition in vivo at 20 mg/kg: 66%
SK-OV-3
  IC50: > 20 µM
NCI-H292
  IC50: 6.94 µM
[10]
  IC50: > 10 µM
MV4-11 [11]
  inhibition in vivo at 40 mg/kg: 84%
SH-SY5Y
  IC50: > 20 µM
DU-145
  IC50: 18.6 µM
[12]
  IC50: > 10 µM
[13]
  IC50: > 20 µM
MV4-11 [14]
  Activity: inactive
Aurora kinase A
  IC50: 1.5 µM
Ramos
  IC50: 6.25 µM
PC-9
  IC50: 3.72 µM
HCT-116
  IC50: > 10 µM
U-937
  IC50: > 10 µM
[15]
  IC50: > 1 µM
[16]
  IC50: > 10 µM
Jurkat
  IC50: 3.05 µM
[17]
  IC50: 2.8 µM
MV4-11 [18]
  Activity: inactive
MV4-11 [19]
  Activity: Active
MV4-11 [20]
  IC50: 0.006 µM
MCF7
  IC50: > 20 µM
SW480
  IC50: 11.2 µM
